Assays:
[1] = Selectivity ratio of IC50 for Marburg virus envelope glycoprotein-mediated cell entry in rVSIV-deltaG-MarV-GP pseuotype virus infected HEK293 cells to IC50 for Vesicular stomatitis Indiana virus envelope glycoprotein-mediated cell entry in rVSIV-deltaG-G pseudotype virus infected HEK293 cells
Procedure, shortened: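 Specificity coefficient is IC50 for rVSIV-ΔG-MarV-GP divided by IC50 for rVSIV-ΔG-G. Each IC50 came from HEK293 cells infected with that pseudotype (same VSIV capsid, different glycoprotein) with or without compound, at low-toxicity concentrations. Transduced luciferase was measured 24 h post-infection.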

[2] = Selectivity index, ratio of CC50 for HEK293 cells to IC50 for Marburg virus envelope glycoprotein-mediated cell entry in rVSIV-deltaG-MarV-GP pseuotype virus infected HEK293 cells; assay type: toxicity; details: human, read-out: Ratio CC50/IC50
Procedure, shortened: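 Selectivity index is CC50 divided by IC50 against the MARV-GP pseudotype. CC50 came from an MTT assay on HEK293 cells. For IC50, HEK293 cells were infected with rVSIV-ΔG-MarV-GP with or without compound, across a low-toxicity concentration range chosen from CC50. The luciferase signal was read 24 h post-infection.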

[3] = tested on: HEK293; experiment: Cytotoxicity against HEK293 cells assessed as reduction in cell viability after 48 hrs by MTT assay; assay type: cell-based; details: human, hek293, 48 h
Procedure, shortened: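 HEK293 target cells were exposed to the compounds and viability was read by MTT assay.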

| Compound | Ratio IC50 [1] | selectivity ratio [2] | CC50 [3] [µM] |
| --- | --- | --- | --- |
| CCN1CCN(CCC(=O)O[C@@H]2C[C@@H]3CC[C@@]2(C)C3(C)C)CC1 | 11 | 47 | 474 |
| CC1(C)[C@H]2CC[C@]1(C)[C@H](OC(=O)CCN1CCCCC1)C2 | 14 | 35 | 302 |
| CCN1CCN(CC(=O)O[C@@H]2C[C@@H]3CC[C@@]2(C)C3(C)C)CC1 | 15 | 29 | 859 |
| CC1(C)[C@H]2CC[C@]1(C)[C@H](OC(=O)CCN1CCNCC1)C2 | 10 | 21 | 207 |
| CC1(C)[C@H]2CC[C@]1(C)[C@H](OC(=O)CN1CCNCC1)C2 | 3 | 18 | 361 |
| CN1CCN(CCC(=O)O[C@@H]2C[C@@H]3CC[C@@]2(C)C3(C)C)CC1 | 16 | 20 | 421 |
| CC1(C)[C@H]2CC[C@]1(C)[C@H](O)C2 [(-)-BORNEOL] | > 3 | > 14 | > 3000 |
| CC1CCN(CC(=O)O[C@@H]2C[C@@H]3CC[C@@]2(C)C3(C)C)CC1 | 3 | 9 | 240 |
| CCCCN(CCCC)CC(=O)O[C@@H]1C[C@@H]2CC[C@@]1(C)C2(C)C | 2 | 6 | 73 |
| CC1(C)[C@H]2CC[C@]1(C)[C@H](OC(=O)CCN1CCOCC1)C2 | 3 | 5 | 406 |
| CC1CCN(CCC(=O)O[C@@H]2C[C@@H]3CC[C@@]2(C)C3(C)C)CC1 | 34 | 60 | 215 |
| CC1(C)[C@H]2CC[C@]1(C)[C@H](OC(=O)CN1CCCC1)C2 | 5 | 9 | 480 |
| CC1(C)[C@H]2CC[C@]1(C)[C@H](OC(=O)CN1CCOCC1)C2 | 1 | 5 | 1280 |
| CN1CCN(CC(=O)O[C@@H]2C[C@@H]3CC[C@@]2(C)C3(C)C)CC1 | 4 | 14 | 637 |
| CCCCN(CCCC)CCC(=O)O[C@@H]1C[C@@H]2CC[C@@]1(C)C2(C)C | 8 | 15 | 86 |
| CC1(C)[C@H]2CC[C@]1(C)[C@H](OC(=O)CCN1CCCC1)C2 | 2 | 59 | 684 |
| COc1ccc(CCN(C)CCCC(C#N)(c2ccc(OC)c(OC)c2)C(C)C)cc1OC (configuration not stated) |  |  | 280 |
| CC1(C)[C@H]2CC[C@]1(C)[C@H](OC(=O)CN1CCCCC1)C2 | 1 | 4 | 321 |
